A selection: hits, their analogues and other compounds. The true share with any hit is near 1.8%.
APJ antagonist = antagonists of human apelin receptor APJ, primary screen, CHO-K1 cells, beta-arrestin complementation, luminescence | actives 0.32% (n = 330,000) | inhibition, % at 20 µM | P35414;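 active = inhibition above about 40% at 20 µM, limit read from the data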;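 also: cells challenged with 10 nM apelin-13 agonist together with compound; plate controls were apelin-13 plus DMSO wells for no effect and DMSO wells lacking apelin-13 for full effect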
CCR6 antag = CCR6 receptor antagonists, primary screen, cell-based, CHO-K1, luminescence, beta-arrestin, uHTS; C-C chemokine receptor type 6 (Homo sapiens), P51684; actives 0.49% (n = 340,000); CHO-K1 CCR6 PathHunter beta-arrestin, CCL20-stimulated; inhibition, % at 20 µM;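 active = compounds whose inhibition of the agonist-driven luminescence signal at 20 µM reaches about 50%, limit read from the data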;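 also: cells stimulated with CCL20 at 14 nM final; plate controls were DMSO with CCL20 for no effect and DMSO without agonist for full effect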
Beta2AR agonist = beta2AR agonists driving receptor internalization, primary screen, cell-based, FAP fluorogen, flow cytometry; actives 0.43% (n = 340,000); Am2.2-beta2AR cells; response, % (concentration not given with the values); Beta-2 adrenergic receptor (Homo sapiens), P07550;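 active = response above a set limit, near 3 SD of response in nonfluorescent compounds, cut at about 42% in these data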
EBI2 block = EBI2 receptor antagonists, beta-arrestin recruitment, primary screen, cell-based, luminescence, 7a,25-OHC stimulation, uHTS. actives 0.81% (n = 360,000). inhibition, % at 5 µM. 7a,25-OHC stimulated. G-protein coupled receptor 183 (Homo sapiens), P32249; in the data active = inhibition above about 38%;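 also: enzyme fragment complementation signal reports receptor beta-arrestin coupling in cells; 0% = agonist plus DMSO wells and 100% = wells without agonist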
APJ ag = agonists of human apelin receptor APJ, primary screen, CHO-K1 cells, PathHunter beta-arrestin, luminescence; activation, % at 20 µM; P35414; actives 0.11% (n = 330,000); 0% DMSO wells, 100% apelin;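 active = activation more than six SD over the plate average, tested at 20 µM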;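 also: 0% = DMSO alone and 100% = apelin-13 at 10 nM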
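Assay system: CHO-K1 APJ beta-arrestin complementation cell line / Compound: single test compound dose, 20 µM final, 1% DMSO / Times: overnight seeding, 90 min compound at 25 °C, 1 h detection / Technique: beta-gal luminescence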
CXCR6 block = CXCR6 receptor inhibitors, primary screen, cell-based, beta-arrestin, luminescence, CHO-K1 PathHunter, 1536-well. inhibition, % at 20 µM. AID 602244, 2012. C-X-C chemokine receptor type 6 (Homo sapiens), O00574. actives 0.36% (n = 360,000); in the data active = inhibition above about 34%, passing the limit was not always enough;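 also: antagonist mode with CXCL16 agonist at 10 nM final; 0% = 10 nM CXCL16 with DMSO and 100% = unstimulated wells without agonist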
Target sequence (O00574 whole entry, looked up): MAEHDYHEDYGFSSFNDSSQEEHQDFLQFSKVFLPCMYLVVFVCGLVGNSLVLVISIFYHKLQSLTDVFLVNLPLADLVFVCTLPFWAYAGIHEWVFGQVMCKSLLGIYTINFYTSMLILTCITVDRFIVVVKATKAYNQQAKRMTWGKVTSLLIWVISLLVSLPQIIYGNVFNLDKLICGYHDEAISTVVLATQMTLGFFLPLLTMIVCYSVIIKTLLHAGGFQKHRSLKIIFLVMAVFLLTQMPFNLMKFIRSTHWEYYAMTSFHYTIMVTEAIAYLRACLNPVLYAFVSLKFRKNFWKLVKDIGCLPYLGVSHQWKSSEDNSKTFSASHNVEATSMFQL
Beta2AR ag CP1 = beta2AR agonists via receptor internalization, confirmation, cell-based, FAP fluorogen, flow cytometry, single point, cherry pick 1 | Am2.2-beta2AR cells, FAP surface receptor; stronger effect = lower value | shares compounds with Beta2AR agonist | percent response (surface receptor), % at 10 µM | actives 25% (n = 1,100) | AID 540358, 2011;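 active = surface receptor percent response at or below 58%, roughly 3 SD from nonfluorescent compounds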
FAP fluor counter = flagged in Am2.2 fluorescence counterscreen for beta-2AR agonists; shares compounds with Beta2AR agonist; Am2.2 cells, FAP fluorogen flow cytometry; stronger effect = lower value; calls only at 10 µM; 1,100 tested, under 10 active;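 active = percent response below a set limit in fluorescence channel 1 and below 50% in channel 8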
CXCR6 confirm = CXCR6 receptor antagonists, confirmation, cell-based, single concentration, beta-arrestin, luminescence; shares compounds with CXCR6 block; CHO-K1 CXCR6 PathHunter beta-arrestin; inhibition, % at 20 µM; actives 65% (n = 700); AID 602409, 2012;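 active = mean inhibition over four retests above 40%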;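 also: receptor stimulated with 10 nM CXCL16 agonist; beta-galactosidase fragment complementation upon beta-arrestin recruitment to receptor; plate controls were CXCL16 plus DMSO for no effect and DMSO without CXCL16 for full effect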
* = called active by the depositor; i = inactive; . = no result shown.

SMILES	APJ antagonist	CCR6 antag	Beta2AR agonist	EBI2 block	APJ ag	CXCR6 block	Beta2AR ag CP1	FAP fluor counter	others
CC[n+]1c(/C=C/C=C/c2ccc(N(C)C)cc2)sc2ccccc21	34.7	70.0*	46.2*	13.2	-4.2	53.4*	104.6	i
C=CCn1c(=O)c(C=Nc2c(OC)cccc2[N+](=O)[O-])c(O)n(CCCC)c1=O	30.0	25.9	-4.7	2.3	-4.1	33.2	.	.
CC1CN=C(NCCc2ccccc2)S1 (stereo not drawn)	10.9	-8.6	0.5	-11.6	-4.1	4.1	.	.
COC(=O)C1=C(c2cccc(NC(C)=O)c2)C[C@@H]2CC[C@H]1N2C	3.5	6.6	-5.0	-14.9	-5.1	-1.8	.	.
COc1c(C)cc(C(=O)C2CCCN(C3CCOCC3)C2)cc1C (stereo not drawn)	-0.2	-8.1	58.4*	-4.1	-6.5	2.4	125.5	i
COc1ccc(C(=O)c2nc3ccccc3n2C(C)C)cc1	4.5	18.2	-15.4	10.1	-3.2	15.5	.	.
COc1ccccc1-n1c(O)c(/C=N/NC(=S)Nc2ccccc2)c(=O)[nH]c1=S	7.4	-2.1	-1.1	10.1	-2.6	-2.1	.	.
O=C1NCN(c2ccccc2)C12CCN(C(CCc1ccccc1)c1nnnn1C1CCCC1)CC2 (stereo not drawn)	.	.	.	-19.6	.	3.2	.	.
COc1ccc(CC(C)NCCC(c2ccccc2)c2ccccc2)cc1 (stereo not drawn)	14.8	4.5	20.9	16.0	-4.7	4.9	105.5	i
COc1ccc2cc(C(=O)C3CCCN(C4CCOCC4)C3)ccc2c1 (stereo not drawn)	10.6	-5.8	-4.0	6.5	-2.0	-7.3	.	.
CN(C)c1ccc(/C=C/C=C/c2sc3ccccc3[n+]2C)cc1	2.2	31.8	16.8	0.3	-3.3	20.5	.	.
OC12ONC(c3ccccn3)C1N1CCC2CC1 (stereo not drawn)	20.3	6.0	8.5	-2.9	-2.3	2.3	83.4	i
Nc1cc(Cl)c2nonc2c1[N+](=O)[O-]	.	46.3	72.7*	39.1	.	46.2*	.	.	CXCR6 confirm=58.2*
CCCCn1c(C)c(C(=O)O)c2cc(OC)c3ccccc3c21	16.8	8.0	2.6	1.0	-3.8	-8.4	.	.
COc1ccc(OC)c(NC2=NCCS2)c1	15.4	-6.4	-7.9	4.3	0.0	4.1	.	.
COc1ccc(OC)c(C(O)C2CCCCN2)c1 (stereo not drawn)	9.5	12.2	2.2	-5.3	-1.5	-0.5	109.2	i
COc1ccc(OC)c([C@@H](O)[C@H](C)NC(C)(C)C)c1	14.5	5.1	-4.7	-8.6	1.1	5.0	121.0	i
CCOC(=O)c1cccc(C2=C(CNC(=O)c3ccc([N+](=O)[O-])cc3)[C@H]3CC[C@@H](C2)N3Cc2ccccc2)c1	.	.	.	6.9	.	10.3	.	.
COc1cc(C(O)CNC(C)C)cc(F)c1OC (stereo not drawn)	23.2	-9.8	0.9	-13.8	3.9	1.7	112.5	i
Cc1c(N=Nc2c(O)[nH]c(=S)[nH]c2=O)c(=O)n(-c2ccccc2)n1C	14.2	43.7	0.6	13.4	1.1	51.5*	.	.	CXCR6 confirm=52.2*
CCCCNC(C)Cc1ccccc1 (stereo not drawn)	0.1	1.1	-2.1	3.3	-1.7	0.5	.	.

Compound activity from PubChem.
